PG9 Ab binder = PG9 antibody binding by small molecule. inhibition, % at 6.7 µM. AID 624416. TR-FRET gp120-PG9 antibody binding. hit rate 0.43% among 360,000; in the data active = inhibition above about 8.5%
Rev-erbA mod = modulators of human Rev-erb alpha DNA binding; P20393; Rev-erbα–FITC-DNA binding, fluorescence polarization, 90 min; activity, % at 10 µM; hit rate 0.79% among 370,000; AID 1259318;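 active = activity above about 14%, limit read from the data; passing the limit was not always enough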
Target sequence (P20393 whole entry, looked up): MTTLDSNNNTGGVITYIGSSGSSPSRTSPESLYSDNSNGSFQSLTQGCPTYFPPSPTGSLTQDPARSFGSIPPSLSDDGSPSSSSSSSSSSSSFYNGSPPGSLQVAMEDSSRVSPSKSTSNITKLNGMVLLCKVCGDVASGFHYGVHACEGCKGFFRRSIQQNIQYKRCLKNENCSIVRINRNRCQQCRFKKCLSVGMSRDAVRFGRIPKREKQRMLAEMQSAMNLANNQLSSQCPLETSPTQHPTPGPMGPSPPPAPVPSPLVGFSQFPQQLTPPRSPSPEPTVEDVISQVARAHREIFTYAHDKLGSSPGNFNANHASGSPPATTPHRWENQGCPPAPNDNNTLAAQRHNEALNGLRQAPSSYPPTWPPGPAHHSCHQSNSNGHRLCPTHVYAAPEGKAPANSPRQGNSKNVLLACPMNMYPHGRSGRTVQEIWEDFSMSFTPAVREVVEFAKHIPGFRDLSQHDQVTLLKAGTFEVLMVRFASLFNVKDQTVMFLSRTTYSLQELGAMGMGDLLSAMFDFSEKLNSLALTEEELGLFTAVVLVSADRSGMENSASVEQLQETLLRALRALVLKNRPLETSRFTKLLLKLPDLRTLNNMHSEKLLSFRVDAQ
H9c2 TAG inh = inhibitors of triacylglycerol accumulation | hit rate 0.66% among 230,000 | AID 651582 | H9c2 cells, Nile Red lipid (TAG) fluorescence; cells loaded with 200 µM oleic acid | inhibition, % at 12.5 µM;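 active = pattern-corrected inhibition of lipid staining of at least 50% with the nuclear-stain viability signal not falling by more than 50%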
T cruzi repl = T. cruzi replication inhibition | T. cruzi beta-gal in NIH3T3, luminescence, 90 h | inhibition, % (no concentration beside the values) | hit rate 1.4% among 300,000;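 active = mean inhibition across valid replicates above about 55%, limit read from the data; inconclusive = mean below that limit but half or more replicates reach it; inactive = mean below it, under half of replicates reach it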;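 note: signal also drops with host cell toxicity which is not excluded here; higher percent means less beta-gal luminescence so fewer parasites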
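System – NIH/3T3 host cells with β-galactosidase reporter T. cruzi · Doses – single 50 nL compound addition per well in DMSO · Reagent – 5000 T. cruzi trypomastigotes/well · Medium – Low-serum DMEM with 2% FBS · Timing – ≥90 h infection period, 3 h prior cell attachment · Evaluation – parasite load inhibition, % · Technique – GalScreen luminescence, 60 min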
iPSC survival up = hiPSC single-cell survival enhancement; ATPlite luminescence; 100% = ROCK inhibitor wells, 0% = DMSO; survival enhancement, % at 20 µM; hit rate 0.044% among 360,000; AID 602274; in the data active = survival enhancement above about 18%;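 note: cells exposed to compounds for 16 hours before the ATP read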
beta cell repl = induces beta-cell replication in MIN6 cells; proliferation, % at 10 µM; hit rate 0.29% among 330,000; MIN6 cells proliferation, ATPlite luminescence, 48 h; cells starved in 0.2% serum; 100% = growth in 10% serum;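 active = compounds whose signal lies at least 3.5 SD above the mean of all wells on their plate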
A number is an active result; 0 = inactive; ? = inconclusive; - = no result shown. A selection: hits, their analogues and other compounds. The true share with any hit is near 2.9%.

SMILES | PG9 Ab binder | Rev-erbA mod | H9c2 TAG inh | T cruzi repl | iPSC survival up | beta cell repl
Oc1ccc(C[C@H]2CN([C@@H](Cc3ccccc3)CN3CCCC3CN3C(=S)NC[C@@H]3Cc3ccccc3)C(=S)N2CC2CCCCC2)cc1 (some centres undefined) | 0 | 0 | - | - | 0 | -
CCCCCCCCCCOC(=O)Cn1c(COc2ccccc2C)[n+](C)c2ccccc21 | - | - | - | 65 | 0 | 0
O=C(Nc1nc(-c2ccco2)c(-c2ccco2)s1)c1cnccn1 | 0 | 0 | - | 70 | - | 0
Cc1ccc(S(=O)(=O)N2c3ccccc3-c3c(ssc3=S)C2(C)C)cc1 | 0 | 0 | - | 55 | 0 | 0
O=C(CSc1ncnc2c1nnn2Cc1ccc(F)cc1)NCC1CCCO1 (centres undefined) | 0 | 0 | - | 0 | 0 | 0
O=c1[nH]c(CN2CCN(C/C=C/c3ccccc3)CC2)nc2ccccc12 | 0 | 0 | - | 72 | 0 | 0
O=C1[C@@H]2Cc3c([nH]c4ccccc34)C(c3cccc([N+](=O)[O-])c3)N2C(=O)CN1C1CCN(Cc2ccccc2)CC1 (some centres undefined) | 0 | 0 | - | 71 | 0 | 0
CC(C)(C)NC(=O)COc1ccc(CNn2nnnc2N)cc1 | 0 | 0 | 0 | 0 | 0 | 0
Nc1c2c(nc3ccccc13)CSCC2 | 0 | 0 | 0 | 55 | 0 | 0
OCCN1CCN(CCOc2cccc(Cl)c2)CC1 | 0 | 0 | 0 | 66 | 0 | 0
O=C(NC(Nc1cc(C(F)(F)F)ccc1Cl)C(=O)c1ccccc1)c1ccccc1 (centres undefined) | 0 | 0 | 0 | 58 | 0 | 0
N/C(=N\OC(=O)COc1ccc2ccccc2c1)c1ccncc1 | - | - | 0 | 0 | 0 | 0
O=C(O)COc1ccc(/C=C/c2nc3ccc([N+](=O)[O-])cc3s2)cc1 | 0 | 0 | 0 | 56 | 0 | 0
CCCCSc1nc2sc3c(c2c(=O)n1-c1ccccc1)CCN(C)C3 | 0 | 0 | - | 55 | 0 | 0
CC1=NN(c2nc3ccccc3[nH]2)C(=O)/C1=C/N(C)C | - | - | 0 | - | 0 | 0
COC(=O)C(CCSC)NC(=O)c1cc2c(n(-c3ccccc3)c1=O)CCCC2=O (centres undefined) | 0 | 0 | 0 | 0 | 0 | 0
N/C(=N\OC(=O)c1ccc2ccccc2c1)c1ccccc1Cl | 0 | 0 | - | 72 | 0 | 0
O=[N+]([O-])c1ccc(O)c(/C=N/Nc2ccc(Cl)nn2)c1 | 0 | 0 | 0 | 84 | 0 | 0
CC(C)(C)n1nnnc1C(c1cccc(C#N)c1)N1CCC(Cc2ccccc2)CC1 (centres undefined) | 0 | 0 | - | 81 | 0 | 0
CC(Oc1cc2oc(=O)c3c(c2cc1Cl)CCCC3)C(=O)NCc1ccccn1 (centres undefined) | 0 | 0 | - | 0 | 0 | 0
COc1ccccc1NC(=S)NNC(=O)c1ccncc1 | 0 | 0 | - | 0 | 0 | 0
CC(C)(C)n1nnnc1C(c1cccc(C#N)c1)N1CCCc2ccccc21 (centres undefined) | 0 | 0 | - | 0 | 0 | 0
CCn1c(=O)cc(OCC(=O)Nc2ccc(C)cn2)c2ccccc21 | 0 | 0 | - | 0 | 0 | 0
Cc1ccc(Nc2nc(N)nc(CCl)n2)c(C)c1 | 0 | 0 | 80 | 57 | 0 | 0
COc1cc2c(cc1NC(=O)CCCN1C(=O)CCC1=O)oc1ccccc12 | 0 | 0 | - | 0 | 0 | 0
SMILES | PG9 Ab binder | Rev-erbA mod | H9c2 TAG inh | T cruzi repl | iPSC survival up | beta cell repl
O=C(NCC1CCCC(CNC(=O)Nc2ccc(Cl)cn2)C1)Nc1ccc(Cl)cn1 (centres undefined) | 0 | 0 | - | 60 | 0 | 0
CC(C)Cc1nc2oc3c(N4CCN(CCO)CC4)ncnc3c2c2c1CCCC2 | 0 | 0 | 0 | 0 | 0 | 0
NC1=C(Cl)C(=O)c2ccccc2C1=O | 0 | 0 | 66 | - | 0 | -
CCCn1c(=O)n(C)c(=O)c2c(SCC(=O)NC34CC5CC(CC(C5)C3)C4)nc(CC(C)C)nc21 | 0 | 0 | 0 | 69 | 0 | 0
O=C(CSc1ccc(C(F)(F)F)cn1)Nc1ccccc1 | 0 | 0 | 0 | - | 0 | 0
CCn1c(=O)c([N+](=O)[O-])c(Cl)c2ccccc21 | - | - | 0 | 71 | 0 | 0
COc1c2occc2c(OC)c2c(=O)cc(C(F)(F)F)oc12 | 0 | 0 | 0 | 0 | 0 | 0
O=C(Nc1nc2ccccc2n1Cc1ccccc1)c1ccc(COc2ccccc2[N+](=O)[O-])o1 | 0 | 0 | - | 68 | 0 | 0
O=C(NCC1CC1)c1cc([N+](=O)[O-])cc([N+](=O)[O-])c1 | 0 | 0 | - | 61 | 0 | 0
O=[N+]([O-])c1ccc(CN2CCN(Cc3c[nH]c4ccccc34)CC2)cc1 | 0 | 0 | 0 | 56 | 0 | 0
O=C(Nc1cccc(S(=O)(=O)Nc2ccc(Cl)cc2)c1)c1cc2c(s1)CCCC2 | 0 | 0 | - | 65 | 0 | 0
CCOc1cccc(C(=O)N2CCCCC2c2cccnc2)c1 (centres undefined) | 0 | 0 | 0 | 0 | 0 | 0
C[C@]12c3[nH]c4cc(-c5ccco5)ccc4c3CCN1C(=O)[C@@H](CC(=O)NCCCn1ccnc1)C[C@@H]2C(=O)N1CCCCC1 | 0 | 0 | 0 | - | 0 | -
CCc1nc(Nc2ccccc2OC)c2oc3ccccc3c2n1 | 0 | 0 | - | 0 | 0 | 0
O=S1(=O)CCN(Cc2ccc(Cl)c(Cl)c2)CC1 | 0 | 0 | 0 | 0 | 0 | 0
O=S(=O)(c1ccc(Cl)cc1)c1snnc1-c1ccccc1 | 0 | 0 | 0 | 60.0 | 0 | 0
O=C(CCCCCNc1nc(=S)[nH]c2ccccc12)NCCc1ccccc1 | 0 | 0 | - | 0 | 0 | 0
C#CCOCCOCCOCCNc1nc(N2CCN(C(=O)[C@H](CCCCN)n3cc([C@@H](N)[C@H](C)CC)nn3)CC2)nc(N2CCN(C(=O)[C@H](CCC(=O)O)n3cc([C@@H](N)CCCCN)nn3)CC2)n1 | 0 | 0 | - | - | 0 | 0
O=C(Nc1ccc(N2CCCC2)c(Cl)c1)c1ccc(Br)o1 | 0 | 0 | - | 55 | 0 | 0
COc1ccc(C2NN=C(c3ccc(C)cc3)S2)cc1 (centres undefined) | 0 | 0 | - | 0 | 0 | -
CC(=O)C[C@H]1c2cc(C(F)(F)F)ccc2S(=O)(=O)N1C1CCCCC1 | 0 | 0 | 0 | 0 | 0 | 0
CC(C)(C)NC(=O)C[C@H]1C[C@H](C(=O)N2CCCCC2)[C@@]2(CCc3ccccc3)c3[nH]c4cc(-c5ccco5)ccc4c3CCN2C1=O | 0 | 0 | 0 | - | 0 | -
O=c1c2ccccc2sn1-c1cccc(Cl)c1 | 0 | 0 | 0 | - | 0 | -
Cc1cccc(Nc2nc(N)nc(CCl)n2)c1 | 0 | 0 | 0 | 68 | 0 | 0
CN1CCN(CC(O)COCCOc2ccc(Br)cc2)CC1 (centres undefined) | 0 | 0 | - | 59 | 0 | 0
SMILES | PG9 Ab binder | Rev-erbA mod | H9c2 TAG inh | T cruzi repl | iPSC survival up | beta cell repl
COc1cc(C(=O)Oc2ccccc2/C=N/NC(=O)c2ccc(Cl)cc2)cc(OC)c1OC | 0 | 0 | 0 | 67 | 0 | 0
CCOC(=O)C1=C(CNCCc2ccc(Cl)cc2)NC(=O)NC1c1ccc2c(c1)OCO2 (centres undefined) | 0 | 0 | 0 | 57 | 0 | 0
O=C(CC[C@H]1O[C@@H](n2cnc3c(NC(=O)c4ccccc4)ncnc32)[C@H](O)[C@@H]1O)NCc1ccccn1 | 0 | 0 | - | - | 0 | -
COc1ccccc1-n1cnc2cc(NCc3cccs3)ccc21 | 0 | 0 | 58 | 0 | 0 | 0
O=C(NCCC1=CCCCC1)c1cc(S(=O)(=O)N2CCOCC2)ccc1F | 0 | 0 | 0 | 0 | 0 | 0
COc1ccccc1NC(=S)NCc1ccccn1 | 0 | 0 | 0 | 0 | 0 | 0
CCSC1=NC2(CCCCC2)Nc2sc3c(c21)CCCC3 | 0 | 0 | 0 | 56 | 0 | 0
